Measured values reported in the EternaBench riboswitch data.

System: MS2 coat protein
Experiment: apparent Kd, MS2 coat protein; higher = weaker binding; RNA-MaP array; FMN 200 µM where present
In short: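 SNAP-549-labelled MS2 coat protein, doubled from 0.7 or 1.5 nM to 3 µM, was titrated over designs transcribed by stalled E. coli RNA polymerase on Illumina sequencing-chip clusters. Titrations were run without and then with constant ligand in 100 mM Tris-HCl pH 7.5, 80 mM KCl, 4 mM MgCl2, BSA, DTT, yeast tRNA and Tween-20. The apparent Kd is the median of filtered per-cluster fits to green signal normalised to red-channel RNA signal and control-cluster median Fmax.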

[1] = designed as: OFF switch for flavin mononucleotide, no ligand
[2] = ligand present: flavin mononucleotide, designed as: OFF switch for flavin mononucleotide
[3] = designed as: ON switch for flavin mononucleotide, no ligand
[4] = ligand present: flavin mononucleotide, designed as: ON switch for flavin mononucleotide

| Sequence | apparent Kd [1] [nM] | apparent Kd [2] [nM] | apparent Kd [3] [nM] | apparent Kd [4] [nM] |
| --- | --- | --- | --- | --- |
| UUUAUGAAGCUUCGUCAAUACAGUUAGGAUAUGAGAGACAUGAGGAUCACCCAUGUGCAUGUUGAUUAGAAGGAACAACUAUCU | 17.6 | 15.1 | – | – |
| GGAGGACAUGAGGAUCACCCAUGUGGAUGAUCGCUAGGAUAUGCGUGCAGGAAGAGUGGUGCAGAAGGAGUGGGAU | – | – | 451 | 288 |
| CUCAUGUGAGGAUAUCAGUAGUAAAAAAAUAAAAUUACUACUGAGAAGGCACAUGAGGAUCACCCAUGUGCCUU | 15.6 | 12.9 | – | – |
| GCGUAACAUGAGGAUCACCCAUGUGCCCGAGAAUUCGGGCCGAGAAGGGUGACCGGACGUAUGGCACAGGAUAUCGACGUUUUG | – | – | 33.6 | 48.4 |
| UGGUAAUAGGGAGGAUAUGGGAAGAUACAUGAGGAUCACCCAUGUUUAAGAAUGCCGAGAGGCAACUAGAAGGCCCUAGUACCU | – | – | 468 | 19.6 |
| ACCUUACAUGAGGAUCACCCAUGUUAGGAUAUCUCGCCUGCGCUAACAAAGCGCAGGCAGAGAAGGGACGCGGG | 28.5 | 31.8 | – | – |
| AUAUCUUGUCGAGGAUAUGUUGUAUUGAUCUGAAAACAUGAGGAUCACCCAUGUAUACGGUGGGAACAGAAGGUGAAUGUAGAA | 574 | 715 | – | – |
| ACAAAUGGAGGAUAUACAUGAGGAUCACCCAUGUUUAUCCUACAUAUGUGAUCCUCAUGUAGAAGGCCAUUUGA | 11.4 | 10.8 | – | – |
| CACCGUUAAGGAGGAUAUCGUACAUGAGGAUCACCCAUGUAAUAAAUGAGAAUUUCGGAUGUAUGCGAGAAGGCCUAAAUCGGC | 49.5 | 42 | – | – |
| CAAUUUAUAACAGGAUAUAUAAUACAAUGAUUAAUAGAAGGGUUUAAUACAUGAGGAUCACCCAUGUCAUGUGUCAUAAUUACC | 40.1 | 32 | – | – |
| CUUUCGUGAGGAUAUGUGGCUUCGAUCGUGAGAUCGAAACUACAGAAGGCACAUGAGGAUCACCCAUGUUCCUC | 33.9 | 540 | – | – |
| AGGGUUGUGCUAGGAUAUCCAGGUUUGCAACAAGGAGAAGGAGCACAUGAGGAUCACCCAUGUUCUCAAAGGCCAUGGCAAUAU | 12.4 | 56.3 | – | – |
| UCCAAACAUGAGGAUCACCCAUGUGAGGAUAUGAUACUAUGUACUUCGGUACAUAGUAUCAGAAGGCACAUCCA | 13.6 | 22.2 | – | – |
| GCCGUGUUAGGAUAUUAAAGACCUGCGCCAAACGCAGGAAGUAAGAAGGAACAUGAGGAUCACCCAUGUGUCCG | 17.2 | 14.5 | – | – |
| ACCAAUGGAGGAUAUACAUGAGGAUCACCCAUGUUUAUCCUACAUAGGUGAAAAAUAUGUAGAAGGCCAUUGGA | 17 | 20.5 | – | – |
| GAGCUUGAUGAGAAGGGUUACAUGAGGAUCACCCAUGUCGACCUUGGCGUAACAGGAUAUCAUCGGGCUCUGUGCGUUGACCCA | 23.7 | 120 | – | – |
| ACGGUGGUCACAGGAUAUCCGGCACGCGUGCCCGGAGAAGGGUGACUCAGAACCACAUGAGGAUCACCCAUGUGCCUUGCCGUA | – | – | 186 | 37.1 |
| GCAGCUAAUGCAGGAUAUCAGCACGUGUAGUGCUGAGAAGGGCACAUGAGGAUCACCCAUGUGAUCAAUUAAUGUUAAUGCUGC | 18.1 | 57.5 | – | – |
| GGCGGUGAUCUAUUAGGACACAUGAGGAUCACCCAUGUGACAGAGGAUAUACGGAACUUUGGAUAGUAGAAGGCUGUCGCAAAA | 315 | 119 | – | – |
| AAACAGGGAGGAUAUACAUAGAUCCUCUAACCUAAUAGGUCACAUGAGGAUCACCCAUGUAGAAGGCCCUUAGG | 12.4 | 12.2 | – | – |
| GGGUACAUCGGAGGAUAUCAUGUAAAUACAUGAGGAUCACCCAUGUCGAUGGAGACAUCGGAGAUUGAGAAGGGCGAUGUACCG | – | – | 647 | 75.8 |
| UGUCGGAGCAGAGGAUAUUACAUGAGGAUCACCCAUGUAUAAAGAUCAAGCUGGAAACAGCAAUGUAAGAAGGCUGCUCCGACA | 60.4 | 418 | – | – |
| UAUUACAGAUAAGGAUAUUGACAUGAGGAUCACCCAUGUAUUUGGGAAUGUUUACUGAAUUCUUACGAGAAGGUAUACGUACUU | 128 | 98.7 | – | – |
| GGUGGACAUGAGGAUCACCCAUGUGAGGAUAUCGGCUGGCUAGUGGCGGCUGGCUUCUCGAGAAGGCGCAUAGU | 49.7 | 72.5 | – | – |
| CGAGUCAUAGCUCCUUAGCCAGCCAGAAGGGUCUACAUGAGGAUCACCCAUGUGGUCUCGAAGGGACAGGAUAUGGAGGGCGUA | 5.39 | 7.36 | – | – |
| CAUUAAUUCAUUAUAGUAAUUAUACAGGAUAUGUUACAUGAGGAUCACCCAUGUAUUCAUGGUAAACAGAAGGGUAAUACAAGA | 13.8 | 16.3 | – | – |
| GUCACACACUGCUCCGUGUCUGACAUGAGGAUCACCCAUGUGAGAAGGUAGCGUCGAAGCAACGUUAAGGAUAUCACGUGCAGU | 6.68 | 8.39 | – | – |
